Reference: ChEMBL document CHEMBL1156769, “9-Arylpurines as a novel class of enterovirus inhibitors” (J Med Chem, 2010)
pEC50: −log10 of the molar value.

Assays:
Coxsackievirus B3 = assay: Antiviral activity against Coxsackievirus B3 infected in african green monkey Vero cells assessed as reduction of virus-induced cytopathic effect after 3 days by MTS assay; type: functional, organism-based; details: Enterovirus B, 72 h
Procedure, shortened: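 CPE-reduction assay in confluent Vero cells. Serial compound dilutions and 100 CCID50 of CVB3 were added, then incubated 3 days at 37 °C until complete CPE in the virus control. Optical density after MTS/PMS was read at 498 nm relative to uninfected untreated cells. EC50 was interpolated linearly; mean ± SD of at least three independent experiments.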

[1] = Cytotoxicity against african green monkey Vero cells after 3 days by MTS assay; type: cell-based; details: chlorocebus sabaeus
Procedure, shortened: (§1)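 Uninfected cultures in the antiviral-assay setup were exposed to serial compound dilutions for three days at 37 °C. Viability was read by the MTS method. CC50, the concentration inhibiting cell proliferation by 50%, was obtained by linear interpolation; mean ± SD of at least three independent experiments.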

[2] = Cytotoxicity against human HeLa cells after 3 days by MTS assay; type: cell-based; procedure, shortened: as §1
[3] = Cytotoxicity against human MRC5 cells after 3 days by MTS assay; type: cell-based; procedure, shortened: as §1
[4] = Cytotoxicity against african green monkey Vero cells after 3 days by Cell titer glo luminescent assay; type: cell-based; details: chlorocebus sabaeus
Procedure, shortened: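 Uninfected Vero cells were incubated with serial compound dilutions for three days at 37 °C, using the same setup as the antiviral assay. Survival was measured with the CellTiter-Glo luminescent viability assay. CC50 (50% inhibition of proliferation) was determined by linear interpolation; mean ± SD of at least three independent experiments.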

[5] = Antiviral activity against Coxsackievirus A16 G10 infected in human MRC5 cells assessed as reduction of virus induced cytopathic effect after 3 days by MTS assay; type: functional, cell-based, Human coxsackievirus A16 (strain G-10); details: Enterovirus A, MRC5, 72 h
Procedure, shortened: (§2)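 Confluent MRC-5 monolayers received serial compound dilutions plus 100 CCID50 of virus and were incubated 3 days at 37 °C, until full CPE appeared in the untreated virus control. Viability was read by MTS/PMS at 498 nm and compared with uninfected, compound-free cells. EC50 (50% CPE inhibition) was obtained by linear interpolation; mean ± SD of at least three independent experiments.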

[6] = Antiviral activity against Enterovirus 71 BrCr infected in human RD cells assessed as reduction of virus induced cytopathic effect after 3 days by MTS assay; type: functional, cell-based, Human enterovirus 71 (strain BRCR); details: Enterovirus A, 72 h
Procedure, shortened: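 Virus was cultured in RD cells at 37 °C. Confluent cells were given serial compound dilutions with 100 CCID50 of virus for 3 days, until complete CPE in untreated infected controls. Cell viability was measured by MTS/PMS absorbance at 498 nm. EC50 was derived by linear interpolation; mean ± SD of at least three independent experiments.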

[7] = Antiviral activity against Echovirus 9 Hill assessed as reduction of virus-induced cytopathic effect after 3 days by MTS assay; type: functional, Echovirus 9 (strain Hill); procedure, shortened: as §2
[8] = Antiviral activity against Echovirus 11 Gregory assessed as reduction of virus-induced cytopathic effect after 3 days by MTS assay; type: functional, Echovirus 11 (strain Gregory); procedure, shortened: as §2
Poliovirus 1 = assay: Antiviral activity against Poliovirus1 sabin infected in Vero cells assessed as reduction of virus induced cytopathic effect after 3 days by MTS assay; type: functional, cell-based; details: Enterovirus C, 72 h
Procedure, shortened: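 Vero cells were grown to confluence at 37 °C and then given serial compound dilutions together with 100 CCID₅₀ virus. After 3 days, once virus controls reached full CPE, cell viability was measured by MTS/PMS as absorbance at 498 nm, relative to uninfected untreated wells. EC₅₀ was interpolated linearly as the concentration giving 50% CPE inhibition. Results are the mean ± SD of three or more independent experiments.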

[9] = Antiviral activity against Coxsackie virus A21 Coe infected in human MRC5 cells assessed as reduction of virus induced cytopathic effect after 3 days by MTS assay; type: functional, cell-based, Human coxsackievirus A21 (strain Coe); details: Enterovirus C, MRC5, 72 h
Procedure, shortened: (§3)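 Confluent MRC-5 monolayers were cultured at 37 °C and given serial compound dilutions plus 100 CCID₅₀ virus. EC₅₀ (50% CPE inhibition) was found by linear interpolation. Values are the mean ± SD of at least three independent experiments.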

Coxsackievirus A24 = assay: Antiviral activity against Coxsackie virus A24 infected in human MRC5 cells assessed as reduction of virus induced cytopathic effect after 3 days by MTS assay; type: functional, organism-based; details: Enterovirus C, MRC5, 72 h; procedure, shortened: as §3
rhinovirus A2 = assay: Antiviral activity against Rhinovirus 2 infected in human HeLa-R cells assessed as reduction of virus induced cytopathic effect after 3 days by MTS assay; type: functional, organism-based; details: Rhinovirus A, 72 h
Procedure, shortened: (§4)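 Rhinoviruses were cultured in HeLa R cells at 35 °C. Confluent cells received serial compound dilutions and 100 CCID50 of virus until complete CPE developed in the virus control. Survival was quantified by MTS/PMS at 498 nm versus uninfected compound-free cells. EC50 was calculated by linear interpolation; mean ± SD of at least three independent experiments.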

rhinovirus B14 = assay: Antiviral activity against Rhinovirus 14 infected in human HeLa-R cells assessed as reduction of virus induced cytopathic effect after 3 days by MTS assay; type: functional, organism-based; details: Rhinovirus B, 72 h; procedure, shortened: as §4

## OCc1cccc(-n2cnc3c(Cl)ncnc32)c1
Coxsackievirus B3
  pEC50: 4.85
  EC90: 30 µM
[1]
  CC50 at 72 h: > 100 µM
[2]
  CC50 at 72 h: 175 µM
[3]
  CC50 at 72 h: 229 µM
[4]
  CC50 at 72 h: 200 µM

## Cc1ncnc2c1ncn2-c1cccc(CO)c1
Coxsackievirus B3
  pEC50: < 4.00
[1]
  CC50 at 72 h: > 100 µM

## CC(C)COc1ccc(-n2cnc3c(Cl)ncnc32)cc1
Coxsackievirus B3
  pEC50: < 4.00
[1]
  CC50 at 72 h: > 100 µM

## CC(=O)c1cccc(-n2nnc3c(Cl)ncnc32)c1
Coxsackievirus B3
  pEC50: < 4.36
[1]
  CC50 at 72 h: 44 µM

## Cc1nc(Cl)c2ncn(-c3cccc(C(C)(C)O)c3)c2n1
Coxsackievirus B3
  pEC50: 5.10
  EC90: 7.4 µM
[1]
  CC50 at 72 h: > 100 µM
[2]
  CC50 at 72 h: > 250 µM
[3]
  CC50 at 72 h: > 250 µM
[4]
  CC50 at 72 h: > 250 µM

## COc1cccc(Cn2cnc3ncnc(Cl)c32)c1
Coxsackievirus B3
  pEC50: 4.12
  EC90: > 100 µM
[1]
  CC50 at 72 h: > 100 µM

## O=C(c1ccccc1)c1ccc(-n2cnc3c(Cl)ncnc32)cc1
Coxsackievirus B3
  pEC50: 4.17
  EC90: 85 µM
[1]
  CC50 at 72 h: > 100 µM

## CC(=O)c1cc(-n2cnc3c(Cl)ncnc32)ccc1F
Coxsackievirus B3
  pEC50: 5.03
  EC90: 15 µM
[1]
  CC50 at 72 h: > 100 µM

## Clc1ncnc2c1ncn2-c1ccc2c(c1)OCO2
Coxsackievirus B3
  pEC50: < 4.00
[1]
  CC50 at 72 h: > 100 µM

## CNc1ncnc2c1ncn2-c1cccc(CO)c1
Coxsackievirus B3
  pEC50: < 4.00
[1]
  CC50 at 72 h: > 100 µM

## OCc1ccc(-n2cnc3c(Cl)ncnc32)cc1
Coxsackievirus B3
  pEC50: 4.96
  EC90: 20 µM
[1]
  CC50 at 72 h: > 100 µM

## CC(=O)c1cccc(-n2cnc3c(Cl)ncnc32)c1
Coxsackievirus B3
  pEC50: 5.14
  EC90: 9.1 µM
[1]
  CC50 at 72 h: > 100 µM
[2]
  CC50 at 72 h: 144 µM
[3]
  CC50 at 72 h: 238 µM
[4]
  CC50 at 72 h: > 250 µM
[5]
  pEC50: 5.57
[6]
  pEC50: < 4.00
[7]
  pEC50: 5.48
[8]
  pEC50: < 4.00
Poliovirus 1
  pEC50: < 4.00
[9]
  pEC50: 5.35
Coxsackievirus A24
  pEC50: 5.57
Rhinovirus A2
  pEC50: < 4.00
Rhinovirus B14
  pEC50: < 4.00

## Nc1nc(Cl)c2ncn(-c3cccc(CO)c3)c2n1
Coxsackievirus B3
  pEC50: 4.77
  EC90: 25 µM
[1]
  CC50 at 72 h: > 100 µM

## COc1ccc(C(C)=O)cc1-n1cnc2c(Cl)nc(C)nc21
Coxsackievirus B3
  pEC50: < 4.00
[1]
  CC50 at 72 h: > 100 µM

## OCc1cccc(-n2cnc3c(Br)ncnc32)c1
Coxsackievirus B3
  pEC50: 4.66
  EC90: 29 µM
[1]
  CC50 at 72 h: > 100 µM

## CC(=O)c1cccc(Nc2ncnc(Cl)c2N)c1
Coxsackievirus B3
  pEC50: < 4.00
[1]
  CC50 at 72 h: > 100 µM

## CC(=O)c1cccc(Nc2nc(C)nc(Cl)c2N)c1
Coxsackievirus B3
  pEC50: < 4.00
[1]
  CC50 at 72 h: > 100 µM

## CC(=O)c1cccc(-n2c(C)nc3c(Cl)ncnc32)c1
Coxsackievirus B3
  pEC50: 4.91
  EC90: 22 µM
[1]
  CC50 at 72 h: > 100 µM

## CC(=O)c1cccc(-n2cnc3c(Cl)nc(C)nc32)c1
Coxsackievirus B3
  pEC50: 5.06
  EC90: 14 µM
[1]
  CC50 at 72 h: > 100 µM

## CC(=O)c1cccc(-n2c(C)nc3c(Cl)nc(C)nc32)c1
Coxsackievirus B3
  pEC50: 4.96
  EC90: 15 µM
[1]
  CC50 at 72 h: > 100 µM

## CC(=O)c1cccc(-n2c(=O)[nH]c3c(Cl)ncnc32)c1
Coxsackievirus B3
  pEC50: 5.03
  EC90: 18 µM
[1]
  CC50 at 72 h: > 100 µM

## OCc1cccc(-n2cnc3c(Cl)nc(Cl)nc32)c1
Coxsackievirus B3
  pEC50: < 5.06
[1]
  CC50 at 72 h: 8.8 µM

## OCc1cccc(-n2cnc3cncnc32)c1
Coxsackievirus B3
  pEC50: < 4.00
[1]
  CC50 at 72 h: > 100 µM

## CC(=O)c1ccc(-n2cnc3c(Cl)ncnc32)cc1
Coxsackievirus B3
  pEC50: 4.45
  EC90: 51 µM
[1]
  CC50 at 72 h: > 100 µM

## COC(=O)c1cccc(-n2cnc3c(Cl)ncnc32)c1
Coxsackievirus B3
  pEC50: 4.95
  EC90: 22 µM
[1]
  CC50 at 72 h: > 100 µM

## CC(=O)c1cccc(-n2c(=O)[nH]c3c(Cl)nc(C)nc32)c1
Coxsackievirus B3
  pEC50: 5.17
  EC90: 10 µM
[1]
  CC50 at 72 h: > 100 µM
[2]
  CC50 at 72 h: > 250 µM
[3]
  CC50 at 72 h: > 250 µM
[4]
  CC50 at 72 h: > 250 µM

## COc1ncnc2c1ncn2-c1cccc(CO)c1
Coxsackievirus B3
  pEC50: < 4.00
[1]
  CC50 at 72 h: > 100 µM

## COc1cccc(Cn2cnc3c(Cl)ncnc32)c1
Coxsackievirus B3
  pEC50: 4.28
  EC90: 70 µM
[1]
  CC50 at 72 h: > 100 µM

## COc1ccc(C(C)=O)cc1-n1cnc2c(Cl)ncnc21
Coxsackievirus B3
  pEC50: < 4.24
[1]
  CC50 at 72 h: > 100 µM

## Cc1nc(Cl)c2[nH]c(=O)n(-c3cccc(C(C)(C)O)c3)c2n1
Coxsackievirus B3
  pEC50: 4.66
  EC90: 29 µM
[1]
  CC50 at 72 h: > 100 µM

## OCc1cccc(-n2cnc3c(O)ncnc32)c1
Coxsackievirus B3
  pEC50: < 4.00
[1]
  CC50 at 72 h: > 100 µM

## CC(=O)c1cccc(-n2nnc3c(Cl)nc(C)nc32)c1
Coxsackievirus B3
  pEC50: < 4.36
[1]
  CC50 at 72 h: 44 µM

## CC(C)COc1cccc(-n2cnc3c(Cl)ncnc32)c1
Coxsackievirus B3
  pEC50: 4.54
  EC90: > 100 µM
[1]
  CC50 at 72 h: > 100 µM

## COc1cccc(-n2cnc3c(Cl)ncnc32)c1
Coxsackievirus B3
  pEC50: 4.92
  EC90: 22 µM
[1]
  CC50 at 72 h: > 100 µM

## Fc1cccc(F)c1[C@@H]1SCc2nc3cc(C(F)(F)F)ccc3n21
Coxsackievirus B3
  pEC50: 5.92
[1]
  CC50 at 72 h: > 100 µM

## CC(C)S(=O)(=O)n1c(N)nc2ccc(/C(=N/O)c3ccccc3)cc21 [ENVIROXIME]
Coxsackievirus B3
  pEC50: 6.15
[1]
  CC50 at 72 h: > 100 µM
